Bioassay records: PubChem BioAssay, several laboratories
INS promoter inh – TRM-6 insulin promoter activity inhibition | TRM-6 cells (human fetal islet line), insulin promoter-eGFP reporter, imaging; reporter expression induced with tamoxifen | inhibition, % at 2 µM | actives 0.9% (n = 130,000);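 active means inhibition above the mean plus 3 SD, with well images judged a real hit on visual review, cut at about 60% in these data, passing the limit was not always enough; inconclusive means inhibition over the cutoff but images rejected on review; inactive means inhibition not above the cutoff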
Autophagy HCS – alters autophagy in cells. MEF GFP-LC3 puncta imaging; test concentration mostly 10 µM. calls only at 10 µM (by protocol). actives 0.98% (n = 190,000);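 active means percentage of spot-positive cells more than 3 SD above its plate mean, without a fluorescence outlier flag or 80% toxicity; inconclusive means no clear call, values can overlap the other calls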;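 further: spot-positive cell cutoff set from DMSO-treated cells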
PKD1 inh – blocks activity of human protein kinase D1; Q15139; PKD1 kinase fluorescence polarization assay; inhibition, % (no concentration beside the values); actives 0.056% (n = 200,000); AID 797; in the data active means inhibition above about 50%
Ins promoter up – MIN6 insulin promoter up-regulation. MIN6 insulin promoter-GFP reporter, high-content imaging; hits give high values. z-score at 5 µM. actives 0.3% (n = 190,000). AID 1625;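 active means z-score above 3 at 5 µM with at least 500 cells counted in the well; inconclusive means wells under 500 cells, flagged as cytotoxic or low count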
Arbovirus inh – antivirals against arbovirus infection. inhibition, % at 10 µM. arbovirus infection cell-based antiviral screen. actives 0.37% (n = 200,000); in the data active means inhibition above about 30%
RBBP9 inhibitor – inhibitors of human serine hydrolase RBBP9. inhibition, % at 7.94 µM. AID 1515. recombinant RBBP9, FP-Rh probe fluorescence polarization. actives 0.2% (n = 220,000);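 active means inhibition above the campaign mean of all tested compounds plus 3 SD, cut at about 14% in these data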;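 further: plate controls were DMSO wells with RBBP9 for no effect and wells lacking RBBP9 protein for full effect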
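Assay system: recombinant human RBBP9; Reagent: Serine-hydrolase probe FP-Rh, 375 nM pre-mixing; Doses: 7.94 µM single dose, 0.794% DMSO; Incubation: 30 min then 45 min, 25 °C; Detection: fluorescence polarization (mP), excitation 525 nm, emission 598 nm; Evaluation: percent inhibition from mP, scaled between DMSO and no-protein wells.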
Starred values were filed as active, the others as inactive; i = inactive; ? = inconclusive; / = no result shown; + = active, no number. In the library only some 2.1% were active in any assay of this set; here they are far more common.

SMILES | INS promoter inh | Autophagy HCS | PKD1 inh | Ins promoter up | Arbovirus inh | RBBP9 inhibitor
O=C(c1cc(-c2ccccc2O)on1)N1CCc2ccccc2C1 | / | / | -10 | 0.03 | 33* | -10
CCOC(=O)CCc1c(C)nc2cc(-c3ccccc3OC)[nH]n2c1=O | ? | i | -1 | 0.69 | -9 | -1
O=C(CC1C(=O)NCCN1C(=O)Nc1ccc(Cl)cc1)Nc1ccc(F)cc1 (stereo not given) | / | + | -4 | -0.93 | -31 | -8
O=C(O)CSc1cc(C(=O)c2ccccc2O)cn2c(=O)c3c(-c4ccccc4)csc3nc12 | / | i | -7 | -0.07 | 70* | -29
CC(=O)n1cc(Nc2ccccc2C(=O)O)c2ccccc21 | / | i | -5 | 0.04 | -2 | -3
COc1ccccc1N1CCN(c2ccc(Cl)nn2)CC1 | 7 | i | 0 | 0.93 | -7 | 5
Cc1cccc(C)c1NC(=O)C(NC(=O)c1ccccn1)c1ccccc1[N+](=O)[O-] (stereo not given) | -40 | i | -2 | 1.5 | 4 | -3
CCN(CC)c1ccc(/C=C(/C#N)C(=O)NC(C)C)o1 | / | i | 2 | / | -4 | -6
Cc1c(-n2c(O)c(C3=c4ccccc4=NC3=O)sc2=S)c(=O)n(-c2ccccc2)n1C | 15 | i | 8 | / | -10 | 0
COc1ccc(/C=C2\CN(Cc3ccccc3)C/C(=C\c3ccc(OC)cc3)C2=O)cc1 | 0 | i | -4 | 0.04 | -31 | -8
O=C(O)c1ccccc1NCCO | -18 | i | 6 | 1.6 | 18 | -5
CSc1cccc(CN2CCC(CO)(Cc3ccccc3)CC2)c1 | / | i | -4 | 0.02 | -15 | -7
Cc1ccc(NC(=O)c2cc3c(s2)CCCC3)cc1 | / | i | -6 | 0.28 | -4 | -12
O=C(Cn1nnc(-c2cccs2)n1)N1c2ccccc2Sc2ccc(C(F)(F)F)cc21 | 80* | i | -6 | / | 11 | -7
CCNc1nc(NCC)nc(N(n2cnnc2)S(=O)(=O)c2ccc(C)cc2)n1 | 80* | i | 5 | -0.16 | 3 | 10
O=C(O)C1CSC(c2ccccc2)N1C(=O)c1ccco1 (stereo not given) | 74* | i | 5 | -0.61 | 6 | -7
COc1ccc(C(=O)NCc2ccccc2)cc1Br | / | i | -7 | -0.23 | 1 | -1
O=C1CN(C(=O)/C=C/c2ccc(Cl)cc2)c2ccccc2N1 | -17 | i | 0 | -0.38 | 31* | -6
CC(=O)N1CC[n+]2c(-c3ccc(Cl)cc3)csc21 | 14 | + | -4 | -0.39 | -11 | -15
CCN(CC)c1nc(C)c(C(=S)Nc2cc([N+](=O)[O-])ccc2Cl)s1 | / | + | -4 | 2.9 | -1 | -2
CCN(CC)c1ccc(C=C(c2nnnn2-c2ccc(C)cc2)c2nnnn2-c2ccc(C)cc2)cc1 | -65 | + | 1 | 1.6 | -13 | -4
CN(C)c1ccc(NC(=O)COC(=O)c2cc(=O)c3ccccc3o2)cc1 | 67* | i | -5 | -1.4 | 11 | -5
CC(CSc1nnnn1-c1ccccc1)Cn1c(N2CCCC2)nc2c1c(=O)[nH]c(=O)n2C (stereo not given) | 31 | + | 2 | -0.29 | 3 | 9
COC(=O)c1c(O)cc(=O)n2c1CCCCC2 | / | i | 4 | 1.9 | 5 | 0
CCc1c(C(=O)Nc2cc(C)cc(C)c2)[nH]c(C)c1C(C)=O | 23 | i | 0 | -0.52 | 1 | -2
SMILES | INS promoter inh | Autophagy HCS | PKD1 inh | Ins promoter up | Arbovirus inh | RBBP9 inhibitor
Cc1ccccc1/C=N/Nc1ccnc2cc(Cl)ccc12 | 80* | i | -5 | -0.27 | -3 | -7
CCN1CCN(C(c2cc3cccc(C)c3[nH]c2=O)c2nnnn2Cc2ccccc2)CC1 (stereo not given) | -25 | i | -4 | 0.33 | 15 | -2
CCC(C)N(CC(=O)Nc1cccc(C)c1C)C(=O)CCl (stereo not given) | 100* | + | -2 | 0.22 | 10 | -3
CC1=CC2=NC(=O)/C(=C\c3ccc(-c4ccc(Cl)cc4)o3)C(=N)N2O1 | 0 | + | 1 | -0.03 | -10 | -4
Cc1noc(C)c1C(=O)N1CCC(CO)(Cc2ccccc2)CC1 | / | i | -7 | -0.21 | 0 | -6
O=C(CCCCC(=O)N1CCOCCOCCOCC1)OCc1ccccc1 | / | / | / | -0.81 | / | -12
O=C(Nc1nnc(COc2ccc(F)cc2)s1)c1cccs1 | -13 | i | -7 | -0.78 | -7 | -6
Cc1cccc(N2CCN(C(=S)Nc3ccc4nc(N5CCN(C)CC5)cc(C)c4c3)CC2)c1C | 31 | + | -2 | / | -20 | -13
O=c1c2cc(Br)cc(Br)c2oc2nc3n(c(=O)c12)CCCS3 | -9 | i | 7 | 0.11 | 10 | -14
COc1ccc2[nH]cc(CC(=O)O)c2c1 | 18 | i | -6 | 0.61 | 3 | 3
COc1ccc(-n2c(Cc3cccn3C)nnc2SCC(=O)Nc2ccccc2)cc1 | / | / | 2 | -0.52 | 12 | -4
CC(C)Nc1nc(NC(C)C)nc(N(C)C(N)=O)n1 | 73* | i | 3 | 0.15 | 4 | -3
Nc1nonc1-c1nc2ccccc2n1Cc1ccccc1 | -13 | + | -2 | 0.13 | -23 | -11
C=CCn1c(SCc2csc(C)n2)nc2sc3c(c2c1=O)CCCCC3 | 34 | i | 3 | -0.42 | -23 | -2
O=C(NCC1OCCCN1S(=O)(=O)c1cc(F)ccc1F)C(=O)NC1CCCCCC1 (stereo not given) | / | i | -1 | -0.87 | 16 | -7
Cc1ccc(/C=N/NC(=O)c2csc3c2CCCC3)cc1 | / | + | -14 | 1.1 | 1 | -4
CSCCC(NC(=O)c1cccc([N+](=O)[O-])c1)c1nc2ccccc2[nH]1 (stereo not given) | 4 | i | -4 | -0.42 | -8 | -7
CCn1c(SCC(=O)c2c[nH]c3ccccc23)nc2cc(S(=O)(=O)N3CCOCC3)ccc21 | 59 | i | 1 | 3.1* | -5 | -18
Cc1cccc2c1nc(-c1ccccc1)n1nnnc21 | / | i | -3 | 0.03 | 55* | -8
Cc1ccc(NC(=O)c2c(C)nn(-c3ccccc3)c2Cl)cc1 | / | i | -4 | -0.84 | -1 | -8
CCc1cc(C(=O)OC)c(NC(=O)CC2Nc3cc(C)c(C)cc3NC2=O)s1 (stereo not given) | 3 | + | -12 | 0.06 | -4 | -7
CCOC(=O)c1c(C)[nH]c(C(=O)OCC(=O)N2CCc3ccccc32)c1C | / | + | 6 | 0.62 | -7 | 1
COc1ccc2[nH]cc(C=O)c2c1 | 38 | i | -18 | 0.79 | 3 | -4
